The text below walks through data of ChEMBL document CHEMBL5584364, “Reaping the Chemical Diversity of Morinagamyces vermicularis Using Feature-Based Molecular Networking” (J Nat Prod, 2024).

≈ marks a conversion by molar mass, not a printed value. Calls of active or inactive are those of the source. No cut-off for these calls is given here.

In data set [1] the test system is Pseudomonas aeruginosa. Briefly: Antibacterial activity against Pseudomonas aeruginosa assessed as reduction in microbial growth incubated for overnight by serial dilution assay. It counts as functional, organism-based. An outline of the steps: (§1)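 MIC50 determined against Gram-positive and Gram-negative bacteria. Positive controls: oxytetracycline for most bacteria, ciprobay for A. baumannii, gentamycin for Ps. aeruginosa. Values given in µg/mL; "–" means no inhibition under test conditions.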

Data set [2] is described as follows: (§2) Cytotoxicity against human KB-3-1 cells assessed as reduction in cell viability after 5 days by MTT assay. It counts as toxicity, cell-based. To be noted: human, KB-3-1 cells. An outline of the steps:
(§3)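 Cytotoxicity read by MTT method against mammalian cell lines (human endocervical adenocarcinoma KB 3.1, mouse fibroblast L929), with epothilone B as positive control. IC50 reported in µM.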

Data set [3] is described as follows: Cytotoxicity against mouse L929 cells assessed as reduction in cell viability after 5 days by MTT assay. It counts as toxicity, cell-based. An outline of the steps: as §3
(Formazan colour is commonly taken as a measure of viable cells.)

In data set [4] the test system is Rhodotorula glutinis. Kind of data set: Antifungal activity against Rhodotorula glutinis assessed as reduction in fungal growth incubated for overnight by serial dilution assay. It is filed as functional. An outline of the steps: (§4)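 MIC50 determined against five fungi (C. albicans, M. hiemalis, R. glutinis, S. pombe, W. anomalus), with nystatin as positive control. Values given in µg/mL; "–" means no inhibition under test conditions.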

Data set [5] relates to Chromobacterium violaceum. Briefly: Antibacterial activity against Chromobacterium violaceum assessed as reduction in microbial growth incubated for overnight by serial dilution assay. It counts as functional. Put shortly: as §1
Data set [6] has as its system Candida albicans. Briefly: Antifungal activity against Candida albicans assessed as reduction in fungal growth incubated for overnight by serial dilution assay. It is filed as functional. An outline of the steps: as §4
For data set [7], the system named is Escherichia coli. Briefly: Antibacterial activity against Escherichia coli assessed as reduction in microbial growth incubated for overnight by serial dilution assay. It is filed as functional. Put shortly: as §1
The subject of data set [8] is Wickerhamomyces anomalus. Briefly: Antifungal activity against Wickerhamomyces anomalus assessed as reduction in fungal growth incubated for overnight by serial dilution assay. It is filed as functional. Put shortly:
as §4

Data set [9] concerns Schizosaccharomyces pombe. Briefly: Antifungal activity against Schizosaccharomyces pombe assessed as reduction in fungal growth incubated for overnight by serial dilution assay. It counts as functional. An outline of the steps:
as §4

Data set [10] deals with Bacillus subtilis. Kind of data set: Antibacterial activity against Bacillus subtilis assessed as reduction in microbial growth incubated for overnight by serial dilution assay. It is filed as functional. Put shortly:
as §1

In data set [11] the test system is Mucor hiemalis. Kind of data set: Antifungal activity against Mucor hiemalis assessed as reduction in fungal growth incubated for overnight by serial dilution assay. It is filed as functional. Put shortly:
as §4

Data set [12] concerns Staphylococcus aureus. Briefly: Antibacterial activity against Staphylococcus aureus assessed as reduction in microbial growth incubated for overnight by serial dilution assay. It is filed as functional. An outline of the steps: as §1
Data set [13] deals with KB 3-1. The data set is described as §2. It is filed as toxicity, cell-based. To be noted: kb 3-1. An outline of the steps:
as §3

In data set [14] the test system is Acinetobacter baumannii. Kind of data set: Antibacterial activity against Acinetobacter baumannii assessed as reduction in microbial growth incubated for overnight by serial dilution assay.

By MIC is commonly meant the lowest concentration found to suppress growth. GENTAMICIN: the minimum inhibitory concentration (MIC) in data set [1] came out at 0.42 µg/mL.

A word on the IC50: it is the point on the concentration scale where inhibition reaches its midpoint. As to `C/C(=C\c1csc(C)n1)[C@@H]1C[C@@H]2O[C@@H]2CCC[C@H](C)[C@H](O)[C@@H](C)C(=O)C(C)(C)[C@H](O)CC(=O)O1`, the IC50 at 5 days in [2] came to 4e-05 µM; in data set [3], 0.00052 µM.

As to `CN1C(=O)C23SSC4c5ccccc5O[C@]41C(=O)N2O[C@]1(C[C@H](O)[C@H](O)CC1=O)[C@H]3O` (stereo partly specified), the MIC in data set [4] was determined as 66.6 µg/mL (≈ 143 µM); in data set [8] (Hansenula anomala) it was 66.6 µg/mL (≈ 143 µM); in data set [9], 66.6 µg/mL (≈ 143 µM); in [10] it was 33.3 µg/mL; in data set [11] it was 33.3 µg/mL (≈ 71.4 µM); in data set [12], 33.3 µg/mL. Also, the outcome in [5], in data set [6], in data set [7] and in data set [1] was inactive. Also, the IC50 at 5 days came out at 54 µM in data set [2] and 58 µM in [3].

Turning to `CSC1c2ccccc2O[C@]12C(=O)N1O[C@]3(CCC=CC3=O)[C@@H](O)C1(SC)C(=O)N2C` (stereo partly specified), the result in data set [4], in [5], in data set [6], in [7], in data set [8] and in data set [9] was inactive. For the same molecule, the outcome in data set [1] and in data set [11] was inactive. Besides, the IC50 at 5 days in data set [2] turned out to be 15 µM; in [3], 5 µM. Besides, the MIC in [10] and in data set [12] was 66.6 µg/mL throughout.

In the case of `CN1C(=O)C23SSSC4c5ccccc5O[C@]41C(=O)N2O[C@]1(C[C@H](O)[C@H](O)CC1=O)[C@H]3O` (stereo partly specified), the MIC in [4] was 66.6 µg/mL (≈ 134 µM); in data set [6], 66.6 µg/mL (≈ 134 µM); in [8] (Hansenula anomala) it was 33.3 µg/mL (≈ 66.8 µM); in data set [9] it was 66.6 µg/mL (≈ 134 µM); in [10], 66.6 µg/mL; in data set [11], 66.6 µg/mL (≈ 134 µM). The result in data set [5], in [7], in data set [1] and in data set [12] was inactive. For the same molecule, the IC50 result in data set [13] is given as “Non-Toxic”. Moreover, the concentration for half-maximal inhibition (IC50) at 5 days in data set [3] was found to be 50 µM.

As to `CN(C)[C@@H]1C(O)=C(C(N)=O)C(=O)[C@@]2(O)C(O)=C3C(=O)c4c(O)cccc4[C@@](C)(O)[C@H]3[C@H](O)[C@@H]12` [OXYTETRACYCLINE], the MIC in [5] turned out to be 0.83 µg/mL; in data set [7], 3.3 µg/mL; in [10] it was 16.6 µg/mL; in [12], 0.83 µg/mL.

With `CN1C(=O)C23SSC4c5ccccc5O[C@]41C(=O)N2O[C@]1(C[C@H](O)C=CC1=O)[C@H]3O` (stereo partly specified), the MIC in [4] amounted to 33.3 µg/mL (≈ 74.3 µM); in [5], 16.6 µg/mL; in [6] it was 66.6 µg/mL (≈ 149 µM); in data set [8] (Hansenula anomala), 33.3 µg/mL (≈ 74.3 µM); in data set [9] it was 66.6 µg/mL (≈ 149 µM); in data set [10] it was 16.6 µg/mL. For the same molecule, the MIC in data set [11] stood at 8 µg/mL (≈ 17.8 µM); in data set [12] it was 8.3 µg/mL. Moreover, the IC50 at 5 days worked out at 49 µM in [2] and 42 µM in data set [3]. For the same molecule, the result in [7] and in data set [1] was inactive.

As to NYSTATIN, the MIC in [4] amounted to 2.1 µg/mL; in data set [6], 16.6 µg/mL; in data set [8], 8.3 µg/mL; in data set [9], 4.2 µg/mL; in data set [11], 8.3 µg/mL.

Take `O=C(O)c1cn(C2CC2)c2cc(N3CCNCC3)c(F)cc2c1=O` [CIPROFLOXACIN]: the minimum inhibitory concentration (MIC) in data set [14] came out at 0.53 µg/mL.
